{"source": "ChEMBL document CHEMBL1149489", "about": "“Synthesis and biological evaluation of benzamides and benzamidines as selective inhibitors of VEGFR tyrosine kinases” (Bioorg Med Chem Lett, 2006)", "note": "The source made the active and inactive calls. The calls are words filed in the database; no cut-off is given here.", "data": [{"molecular_target": "Epidermal growth factor receptor (Homo sapiens) (UniProt P00533)", "sequence (P00533 whole entry)": "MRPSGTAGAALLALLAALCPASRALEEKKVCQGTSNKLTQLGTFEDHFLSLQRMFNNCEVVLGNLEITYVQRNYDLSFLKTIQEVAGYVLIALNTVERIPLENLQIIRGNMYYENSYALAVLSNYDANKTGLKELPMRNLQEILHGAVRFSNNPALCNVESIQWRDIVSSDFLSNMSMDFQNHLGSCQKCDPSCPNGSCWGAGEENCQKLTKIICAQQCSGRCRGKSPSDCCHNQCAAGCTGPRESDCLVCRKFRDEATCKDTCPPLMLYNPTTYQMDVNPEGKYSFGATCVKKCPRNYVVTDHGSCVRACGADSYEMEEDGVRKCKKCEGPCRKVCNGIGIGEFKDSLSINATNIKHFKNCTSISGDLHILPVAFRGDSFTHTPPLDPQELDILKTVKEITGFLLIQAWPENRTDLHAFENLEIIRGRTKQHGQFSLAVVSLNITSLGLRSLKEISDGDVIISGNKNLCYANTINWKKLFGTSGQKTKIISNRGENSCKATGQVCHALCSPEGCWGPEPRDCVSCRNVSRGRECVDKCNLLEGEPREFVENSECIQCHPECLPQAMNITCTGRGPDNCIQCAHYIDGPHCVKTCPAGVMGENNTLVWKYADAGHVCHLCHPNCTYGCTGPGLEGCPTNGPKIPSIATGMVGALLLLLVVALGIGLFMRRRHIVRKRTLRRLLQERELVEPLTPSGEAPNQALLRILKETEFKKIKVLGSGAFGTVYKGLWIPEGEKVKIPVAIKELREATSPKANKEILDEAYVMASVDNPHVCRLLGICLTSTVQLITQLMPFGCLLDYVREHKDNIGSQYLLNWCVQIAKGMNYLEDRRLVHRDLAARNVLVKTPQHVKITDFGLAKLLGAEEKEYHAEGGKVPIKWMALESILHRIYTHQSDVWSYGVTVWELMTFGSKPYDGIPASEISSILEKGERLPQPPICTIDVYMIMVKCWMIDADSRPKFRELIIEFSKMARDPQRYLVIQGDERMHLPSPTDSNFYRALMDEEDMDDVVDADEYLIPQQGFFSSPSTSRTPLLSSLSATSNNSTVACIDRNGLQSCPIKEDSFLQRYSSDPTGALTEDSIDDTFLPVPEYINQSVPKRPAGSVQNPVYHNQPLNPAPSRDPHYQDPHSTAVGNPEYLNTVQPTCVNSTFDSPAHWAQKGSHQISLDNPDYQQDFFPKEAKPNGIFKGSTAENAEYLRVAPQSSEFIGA", "experiment": "Inhibition of EGFR at 10 uM", "outline": "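ELISA autophosphorylation-type assay. Wells were coated overnight at 4 °C with 50 µg/ml poly(Glu:Tyr, 4:1) in PBS. The kinase reaction ran 20 min in 50 mM HEPES, 125 mM NaCl, 10 mM MgCl2, pH 7.4, with 100 µM ATP and compound at 10 µM. Phosphotyrosine was detected with HRP anti-phosphotyrosine antibody and TMB, acid-stopped, and read at A450.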", "values": [{"smiles": "O=C(Nc1ccccc1Cl)c1ccccc1OCc1ccncc1", "Activity": "inactive"}, {"smiles": "O=C(Nc1ccccc1C(F)(F)F)c1ccccc1OCc1ccncc1", "Activity": "inactive"}, {"smiles": "N=C(Nc1ccccc1Cl)c1ccccc1OCc1ccncc1", "Activity": "inactive"}, {"smiles": "COc1cc(NCc2ccncc2)c(C(=O)Nc2cnccn2)cc1OC", "Activity": "inactive"}, {"smiles": "N=C(Nc1ccc(Cl)cc1)c1ccccc1NCc1ccncc1", "Activity": "inactive"}, {"smiles": "COc1cc(OCc2ccncc2)c(C(=O)Nc2ccccc2Cl)cc1OC", "Activity": "inactive"}, {"smiles": "COc1cc(OCc2ccncc2)c(C(=N)Nc2ccccc2C(F)(F)F)cc1OC", "Activity": "inactive"}, {"smiles": "COc1cc(OCc2ccncc2)c(C(=O)Nc2ccc(Cl)cc2)cc1OC", "Activity": "inactive"}, {"smiles": "COc1cc(NCc2ccncc2)c(C(=O)Nc2ncccn2)cc1OC", "Activity": "inactive"}, {"smiles": "N=C(Nc1ccccc1C(F)(F)F)c1ccccc1NCc1ccncc1", "Activity": "inactive"}, {"smiles": "COc1cc(NCc2ccncc2)c(C(=N)Nc2ccccc2Cl)cc1OC", "Activity": "inactive"}, {"smiles": "COc1cc(NCc2ccncc2)c(C(=N)Nc2ccccc2C(F)(F)F)cc1OC", "Activity": "inactive"}, {"smiles": "COc1cc(OCc2ccncc2)c(C(=O)Nc2ccccc2C(F)(F)F)cc1OC", "Activity": "inactive"}, {"smiles": "COc1cc(NCc2ccncc2)c(C(=N)Nc2ccc(Cl)cc2)cc1OC", "Activity": "inactive"}, {"smiles": "O=C(Nc1ncccn1)c1ccccc1NCc1ccncc1", "Activity": "inactive"}, {"smiles": "COc1cc(OCc2ccncc2)c(C(=N)Nc2ccccc2Cl)cc1OC", "Activity": "inactive"}, {"smiles": "N=C(Nc1ccc(Cl)cc1)c1ccccc1OCc1ccncc1", "Activity": "inactive"}, {"smiles": "O=C(Nc1cnccn1)c1ccccc1NCc1ccncc1", "Activity": "inactive"}, {"smiles": "N=C(Nc1ccccc1Cl)c1ccccc1NCc1ccncc1", "Activity": "inactive"}, {"smiles": "COc1cc(OCc2ccncc2)c(C(=O)Nc2cnccn2)cc1OC", "Activity": "inactive"}, {"smiles": "COc1cc(OCc2ccncc2)c(C(=O)Nc2ncccn2)cc1OC", "Activity": "inactive"}, {"smiles": "N=C(Nc1ccccc1C(F)(F)F)c1ccccc1OCc1ccncc1", "Activity": "inactive"}, {"smiles": "COc1cc(NCc2ccncc2)c(C(=O)Nc2ccccn2)cc1OC", "Activity": "inactive"}, {"smiles": "COc1cc(OCc2ccncc2)c(C(=O)Nc2ccccn2)cc1OC", "Activity": "inactive"}, {"smiles": "O=C(Nc1ccccn1)c1ccccc1NCc1ccncc1", "Activity": "inactive"}, {"smiles": "COc1cc(OCc2ccncc2)c(C(=N)Nc2ccc(Cl)cc2)cc1OC", "Activity": "inactive"}]}]}
